Assay results: ChEMBL document CHEMBL1121371, “Antihypertensive 5,6-diarylpyridazin-3-ones” (1980)
“And” between values parts separate entries of the source, which are not always exact repeats. Equal values may be shown once.

Tests used:
[1] = test system: Rattus norvegicus; experiment: Antihypertensive activity in spontaneously hypertensive rats was measured as average blood pressure at 100 mg/kg, p.o. after 4 hours of postdose-1; type: functional; conditions: route oral
In short: (§1)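 Spontaneously hypertensive rats aged 12 to 16 weeks, in groups of five with systolic pressure of 170 mmHg or more. Oral dosing as a solution or suspension in 0.25% methylcellulose, 5 mL/kg, with a vehicle control group. Tail-cuff systolic pressure was read predose and 4 and 24 h after each of two doses. Values were compared with predose by Student's t test.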

[2] = test system: Rattus norvegicus; experiment: Antihypertensive activity in spontaneously hypertensive rats was measured as average blood pressure at 100 mg/kg, p.o. after 4 hours of postdose-2; type: functional; conditions: route oral; in short: as §1
[3] = test system: Rattus norvegicus; experiment: Antihypertensive activity in spontaneously hypertensive rats was measured as average blood pressure at 100 mg/kg, p.o. before predose; type: functional; conditions: route oral; in short: as §1
[4] = test system: Rattus norvegicus; experiment: Antihypertensive activity in spontaneously hypertensive rats was measured as average blood pressure at 100 mg/kg, p.o. after 24 hours of postdose-1.; type: functional; conditions: route oral; in short: as §1
[5] = species on record: Rattus norvegicus; experiment: Antihypertensive activity in spontaneously hypertensive rats was measured; (+)=Increased heart rate; type: functional, organism-based
[6] = test system: Rattus norvegicus; experiment: Antihypertensive activity in spontaneously hypertensive rats was measured as average blood pressure at 100 mg/kg, po after 24 hours of postdose-2; type: functional; in short: as §1
[7] = test system: Rattus norvegicus; experiment: Antihypertensive activity in spontaneously hypertensive rats was measured as average blood pressure at 100 mg/kg, p.o. after 4 hours of postdose-1.; type: functional; conditions: route oral; in short: as §1
[8] = test system: Rattus norvegicus; experiment: Antihypertensive activity in spontaneously hypertensive rats was measured as average blood pressure at 30 mg/kg, p.o. after 24 hours of postdose-1; type: functional; conditions: route oral; in short: as §1
[9] = test system: Rattus norvegicus; experiment: Antihypertensive activity in spontaneously hypertensive rats was measured as average blood pressure at 30 mg/kg, p.o. before predose; type: functional; conditions: route oral; in short: as §1
[10] = test system: Rattus norvegicus; experiment: Antihypertensive activity in spontaneously hypertensive rats was measured as average blood pressure at 30 mg/kg, p.o. after 4 hours of postdose-2; type: functional; conditions: route oral; in short: as §1
[11] = test system: Rattus norvegicus; experiment: Antihypertensive activity in spontaneously hypertensive rats was measured as average blood pressure at 30 mg/kg, po after 4 hours of postdose-1.; type: functional; in short: as §1
[12] = test system: Rattus norvegicus; experiment: Antihypertensive activity in spontaneously hypertensive rats was measured as average blood pressure at 30 mg/kg, p.o. after 24 hours of postdose-2; type: functional; conditions: route oral; in short: as §1
[13] = test system: Rattus norvegicus; experiment: Antihypertensive activity in spontaneously hypertensive rats was measured as average blood pressure at 25 mg/kg, po after 4 hours of postdose-1; type: functional; in short: as §1
[14] = test system: Rattus norvegicus; experiment: Antihypertensive activity in spontaneously hypertensive rats was measured as average blood pressure at 50 mg/kg, p.o. after 4 hours of postdose-2; type: functional; conditions: route oral; in short: as §1
[15] = test system: Rattus norvegicus; experiment: Antihypertensive activity in spontaneously hypertensive rats was measured as average blood pressure at 25 mg/kg, p.o. after 24 hours of postdose-2; type: functional; conditions: route oral; in short: as §1
[16] = test system: Rattus norvegicus; experiment: Antihypertensive activity in spontaneously hypertensive rats was measured as average blood pressure at 25 mg/kg, p.o. before predose; type: functional; conditions: route oral; in short: as §1
[17] = test system: Rattus norvegicus; experiment: Antihypertensive activity in spontaneously hypertensive rats was measured as average blood pressure at 10 mg/kg, p.o. after 24 hours of postdose-1; type: functional; conditions: route oral; in short: as §1
[18] = test system: Rattus norvegicus; experiment: Antihypertensive activity in spontaneously hypertensive rats was measured as average blood pressure at 50 mg/kg, p.o. before predose; type: functional; conditions: route oral; in short: as §1
[19] = test system: Rattus norvegicus; experiment: Antihypertensive activity in spontaneously hypertensive rats was measured as average blood pressure at 10 mg/kg, p.o. after 4 hours of postdose-1.; type: functional; conditions: route oral; in short: as §1
[20] = test system: Rattus norvegicus; experiment: Antihypertensive activity in spontaneously hypertensive rats was measured as average blood pressure at 10 mg/kg, p.o. after 24 hours of postdose-2; type: functional; conditions: route oral; in short: as §1
[21] = test system: Rattus norvegicus; experiment: Antihypertensive activity in spontaneously hypertensive rats was measured as average blood pressure at 10 mg/kg, p.o. before predose; type: functional; conditions: route oral; in short: as §1
[22] = test system: Rattus norvegicus; experiment: Antihypertensive activity in spontaneously hypertensive rats was measured as average blood pressure at 25 mg/kg, p.o. after 24 hours of postdose-1; type: functional; conditions: route oral; in short: as §1
[23] = test system: Rattus norvegicus; experiment: Antihypertensive activity in spontaneously hypertensive rats was measured as average blood pressure at 50 mg/kg, p.o. after 24 hours of postdose-2; type: functional; conditions: route oral; in short: as §1
[24] = test system: Rattus norvegicus; experiment: Antihypertensive activity in spontaneously hypertensive rats was measured as average blood pressure at 50 mg/kg, p.o. after 4 hours of postdose-1; type: functional; conditions: route oral; in short: as §1
[25] = test system: Rattus norvegicus; experiment: Antihypertensive activity in spontaneously hypertensive rats was measured as average blood pressure at 10 mg/kg, p.o. after 4 hours of postdose-2; type: functional; conditions: route oral; in short: as §1
[26] = test system: Rattus norvegicus; experiment: Antihypertensive activity in spontaneously hypertensive rats was measured as average blood pressure at 25 mg/kg, p.o. after 4 hours of postdose-2; type: functional; conditions: route oral; in short: as §1
[27] = test system: Rattus norvegicus; experiment: Antihypertensive activity in spontaneously hypertensive rats was measured as average blood pressure at 50 mg/kg, p.o. after 24 hours of postdose-1; type: functional; conditions: route oral; in short: as §1
[28] = test system: Rattus norvegicus; experiment: Antihypertensive activity in spontaneously hypertensive rats was measured as increase in heart rate at 100 mg/kg peroral dose; (+)=Increased heart rate; type: functional, organism-based; set-up: dose 100 mg/kg
[29] = test system: Rattus norvegicus; experiment: Antihypertensive activity in spontaneously hypertensive rats was measured as average blood pressure at 100 mg/kg, p.o. after 4 hours of postdose; type: functional; conditions: route oral; in short: as §1
[30] = test system: Rattus norvegicus; experiment: Antihypertensive activity in spontaneously hypertensive rats was measured as average blood pressure at 100 mg/kg, p.o. after 24 hours of postdose; type: functional; conditions: route oral; in short: as §1
[31] = test system: Rattus norvegicus; experiment: Antihypertensive activity in spontaneously hypertensive rats was measured as change in heart rate at 100 mg/kg peroral dose; No significant change is heart rate; type: functional; conditions: route oral

O=c1c(-c2ccccc2)c(-c2ccccc2)c(-c2ccccc2)nn1CCO
BP [1]: 173 mmHg
BP [2]: 176 mmHg
BP [3]: 200 mmHg
BP [4]: 187 mmHg
Heart rate [5]: Increased heart rate
BP [6]: 188 mmHg

CC(=O)c1c(-c2ccc(Cl)cc2)c(-c2ccc(Cl)cc2)nn(CCN2CCOCC2)c1=O
BP [1]: 140 mmHg
BP ([2]; 100 mg/kg): 199 mmHg and 146 mmHg
BP ([3]; 100 mg/kg): 239 mmHg and 201 mmHg
BP [7]: 230 mmHg
BP ([4]; 100 mg/kg): 201 mmHg and 161 mmHg
BP ([6]; 100 mg/kg): 222 mmHg and 177 mmHg

CC(=O)NCCn1nc(-c2ccc(Cl)cc2)c(-c2ccc(Cl)cc2)c(C(C)=O)c1=O
BP [1]: 149 mmHg
BP [2]: 136 mmHg
BP [3]: 220 mmHg
BP [4]: 146 mmHg
BP [6]: 145 mmHg

CC(=O)c1c(-c2ccc(Cl)cc2)c(-c2ccc(Cl)cc2)nn(CCN(C)C)c1=O
BP [2]: 155 mmHg
BP [3]: 201 mmHg
BP [7]: 182 mmHg
BP [8]: 164 mmHg
BP [4]: 179 mmHg
BP [9]: 199 mmHg
BP [10]: 167 mmHg
BP [11]: 182 mmHg
BP [12]: 193 mmHg
BP [6]: 144 mmHg

N#Cc1c(-c2ccc(Cl)cc2)c(-c2ccc(Cl)cc2)nn(CCO)c1=O
BP [13]: 168 mmHg
BP [1]: 157 mmHg
BP [14]: 156 mmHg
BP [2]: 145 mmHg
BP [3]: 200 mmHg
BP [15]: 180 mmHg
BP [16]: 208 mmHg
BP [17]: 184 mmHg
BP [18]: 200 mmHg
BP [4]: 158 mmHg
BP [19]: 181 mmHg
BP [20]: 180 mmHg
BP [21]: 194 mmHg
BP [22]: 178 mmHg
BP [23]: 168 mmHg
BP [24]: 165 mmHg
BP [25]: 178 mmHg
BP [6]: 152 mmHg
BP [26]: 157 mmHg
BP [27]: 171 mmHg

N=C(N)NCCN1CCCCCCC1 [GUANETHIDINE]
BP [13]: 163 mmHg
BP [14]: 138 mmHg
BP [15]: 183 mmHg
BP [16]: 194 mmHg
BP [18]: 187 mmHg
BP [22]: 181 mmHg
BP [23]: 146 mmHg
BP [24]: 154 mmHg
BP [26]: 163 mmHg
BP [27]: 166 mmHg

CN(C)c1ccc(-c2c(-c3ccc(Cl)cc3)c(-c3ccc(Cl)cc3)nn(CCO)c2=O)cc1.Cl
BP [1]: 184 mmHg
BP [2]: 188 mmHg
BP [3]: 223 mmHg
Heart rate [28]: Increased heart rate
BP [4]: 199 mmHg
BP [6]: 208 mmHg

CC(=O)c1c(-c2ccc(Cl)cc2)c(-c2ccc(Cl)cc2)nn(C(C)CO)c1=O (centres undefined)
BP [1]: 186 mmHg
BP [2]: 191 mmHg
BP [3]: 212 mmHg
BP [4]: 174 mmHg
BP [6]: 201 mmHg

N#Cc1c(O)nnc(-c2ccc(Cl)cc2)c1-c1ccc(Cl)cc1
BP [2]: 173 mmHg
BP [3]: 205 mmHg
BP [29]: 171 mmHg
BP [30]: 177 mmHg
Heart rate [31]: 0
BP [6]: 175 mmHg

CC(=O)c1c(-c2ccc(F)cc2)c(-c2ccc(F)cc2)nn(CCO)c1=O
BP [1]: 138 mmHg
BP [2]: 166 mmHg
BP [3]: 186 mmHg
BP [4]: 160 mmHg
BP [6]: 180 mmHg
